In paper PMC6988732 (The Biochemical journal, 2013):
Residue numbers refer to the chain shown, from its start. Values joined by “and” are separate entries in the source; they are usually repeats but may differ in a detail not shown here. Equal entries are not always repeated.

Key:
Assay in all cases: [3H]PDBu binding assay
[1] = target: T1, PKCθC1B L255G (Mus musculus, UniProt Q02111, L255G)
T1 sequence (Q02111 232-281 L255G): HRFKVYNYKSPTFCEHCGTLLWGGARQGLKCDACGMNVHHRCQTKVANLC
How it was run: (§1)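 GST-cleaved mouse PKCθ C1B (residues 232–281), E. coli-expressed, affinity/gel-filtration purified. PEG-precipitation [3H]PDBu binding; Kd from saturable plus linear non-specific fit. Ki: [3H]PDBu at 2–5-fold each construct's Kd, DOG or SAG 1–100000 nM, dried from chloroform with phospholipid, sonicated. PS dependence: total phospholipid 100 μg/ml, PS 0–100%, remainder PC, relative to 100% PS. Means ± S.E.M., three independent experiments.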

[2] = target: T2, PKCθC1B T243A (Mus musculus, UniProt Q02111, T243A)
T2 sequence (Q02111 232-281 T243A): T1 sequence (Q02111 232-281 L255G) with T12A, G24L
How it was run: as §1

[3] = target: T3, PKCθC1B Y239A (Mus musculus, UniProt Q02111, Y239A)
T3 sequence (Q02111 232-281 Y239A): T1 sequence (Q02111 232-281 L255G) with Y8A, G24L
How it was run: as §1

[4] = target: T4, PKCθC1B W253G (Mus musculus, UniProt Q02111, W253G)
T4 sequence (Q02111 232-281 W253G): T1 sequence (Q02111 232-281 L255G) with W22G, G24L

[5] = target: T5, PKCθC1B Q258G (Mus musculus, UniProt Q02111, Q258G)
T5 sequence (Q02111 232-281 Q258G): T1 sequence (Q02111 232-281 L255G) with G24L, Q27G
How it was run: as §1

[6] = target: T6, PKCθC1B wild-type (Mus musculus, UniProt Q02111)
T6 sequence (Q02111 232-281): T1 sequence (Q02111 232-281 L255G) with G24L
How it was run: as §1

For `CCCCC/C=C\C/C=C\C/C=C\C/C=C\CCCC(=O)OC(CO)COC(=O)CCCCCCCCCCCCCCCCC` (stereo not drawn) [SAG, sn-1-stearoyl 2-arachidonyl glycerol], the “reduction in binding affinity compared with the wild-type” value (from here on “reduction in binding affinity”) ([1]; L255G vs wild-type PKCθC1B (Kd for PDBu, Ki for DOG/SAG)) was 8.16 fold, the Ki/Kd ([1]; PKCθ C1B L255G, Ki of the diacylglycerol over Kd of PDBu) was 16 and the Ki ([1]; PKCθ C1B L255G, competition of [3H]PDBu binding, mean ± S.E.M.) was 71 ± 10 nM. The Ki/Kd ([2]; PKCθ C1B T243A, Ki of the diacylglycerol over Kd of PDBu) was 9, the Ki ([2]; PKCθ C1B T243A, competition of [3H]PDBu binding, mean ± S.E.M.) was 5.5 ± 1.5 nM and the “reduction in binding affinity” value ([2]; T243A vs wild-type PKCθC1B (Kd for PDBu, Ki for DOG/SAG)) was 0.63 fold. The Ki/Kd ([3]; PKCθ C1B Y239A, Ki of the diacylglycerol over Kd of PDBu) was 11, the Ki ([3]; PKCθ C1B Y239A, competition of [3H]PDBu binding, mean ± S.E.M.) was 35.1 ± 5.1 nM and the “reduction in binding affinity” value ([3]; Y239A vs wild-type PKCθC1B (Kd for PDBu, Ki for DOG/SAG)) was 4.13 fold. For the same compound, the Ki/Kd ([4]; PKCθ C1B W253G, Ki of the diacylglycerol over Kd of PDBu) was 92, the Ki ([4]; PKCθ C1B W253G, competition of [3H]PDBu binding, mean ± S.E.M.) was 271 ± 22 nM and the “reduction in binding affinity” value ([4]; W253G vs wild-type PKCθC1B (Kd for PDBu, Ki for DOG/SAG)) was 31.1 fold and 31 fold. The Ki/Kd ([5]; PKCθ C1B Q258G, Ki of the diacylglycerol over Kd of PDBu) was 3, the Ki ([5]; PKCθ C1B Q258G, competition of [3H]PDBu binding, mean ± S.E.M.) was 2260 ± 330 nM and the “reduction in binding affinity” value ([5]; Q258G vs wild-type PKCθC1B (Kd for PDBu, Ki for DOG/SAG)) was 260 fold. For the same compound, the “stronger binding affinity for SAG than for DOG” value ([6]; C1B domain of PKCθ) was 2 fold, the Ki/Kd ([6]; PKCθ C1B WT, Ki of the diacylglycerol over Kd of PDBu) was 22 and the Ki ([6]; PKCθ C1B WT, competition of [3H]PDBu binding, mean ± S.E.M.) was 8.7 ± 2 nM.
